Source: PubChem (several laboratories)
Compounds with a hit are over-represented: about 3.6% of the library has one in this group of screens.
ZTA counter: counter-screen for EBNA-1 inhibitors: inhibitors of Epstein-Barr virus ZTA. 320,000 tested, 0.15% active. P03206. inhibition, % at 11 µM. ZTA-DNA binding, fluorescence polarization; in the data active = inhibition above about 33%
Target sequence (P03206 whole entry, looked up): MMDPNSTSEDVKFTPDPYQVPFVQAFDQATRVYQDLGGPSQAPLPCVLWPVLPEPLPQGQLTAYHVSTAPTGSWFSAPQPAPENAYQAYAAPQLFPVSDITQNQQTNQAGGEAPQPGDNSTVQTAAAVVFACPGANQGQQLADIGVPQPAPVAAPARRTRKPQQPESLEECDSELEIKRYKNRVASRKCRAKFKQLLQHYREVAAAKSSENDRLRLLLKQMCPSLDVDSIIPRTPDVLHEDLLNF
DNA FID counter: displaces DNA intercalator in HCV helicase counter-screen | inhibition, % at 7.9 µM | DNA fluorescent intercalator displacement, fluorescence | 290,000 tested, 0.17% active; in the data active = inhibition above about 37%;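 note: 0% = vehicle and 100% = reference compound; higher means more ethidium bromide displaced from hairpin DNA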
NR3A LBD binder: NR3A (human) ligand-binding domain modulation; Tm shift relative to glycine control, % at 25 µM; 340,000 tested, 2.5% active; NR3A LBD differential scanning fluorimetry, Tm shift; 0% = protein alone, 100% = glycine-bound protein;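 active = melting temperature shift of at least 10% of the positive control shift, at one fixed dose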
EBNA-1 inh: blocks EBNA-1 binding to DNA; EBNA-1 DNA binding, fluorescence polarization; inhibition, % at 14.8 µM; 300,000 tested, 0.34% active; AID 1950; in the data active = inhibition above about 28%
HCV NS3 hel inh: inhibitors of Hepatitis C virus NS3 helicase | inhibition, % at 10.9 µM | NS3 helicase DNA unwinding, Cy5 molecular beacon fluorescence | 290,000 tested, 0.56% active | AID 1800;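 active = inhibition above the mean of all tested compounds plus 3 SD, set per campaign, cut at about 35% in these data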;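 note: 0% = DMSO wells and 100% = thioflavine S control wells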
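Test system: hepatitis C virus NS3 helicase domain fragment enzyme. Also added: annealed dual-labelled DNA beacon duplex, ATP-started. Timing: 60 min unwinding reaction at 25 °C after ATP addition. Technique: Cy5 fluorescence. Measure: % inhibition of unwinding.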
FGF22 binding: shifts melting point of recombinant human FGF22; Q9HCT0; recombinant FGF22 thermal shift, SYPRO orange fluorescence; percent of sucrose octasulfate shift, DMSO zero; activity (Tm shift, normalised), % at 9.99 µM; 340,000 tested, 1.5% active;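 active = mean Tm shift, scaled 0 neutral to 100 positive control, at about 1.3% or above, every replicate too, limit read from the data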
Target sequence (Q9HCT0 whole entry, looked up): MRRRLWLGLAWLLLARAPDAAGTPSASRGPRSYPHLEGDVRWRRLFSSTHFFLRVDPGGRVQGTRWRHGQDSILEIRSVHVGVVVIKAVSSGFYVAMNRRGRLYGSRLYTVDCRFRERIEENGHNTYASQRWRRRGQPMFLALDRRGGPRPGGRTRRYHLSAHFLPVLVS
* = called active by the depositor; . = no result given.

SMILES	ZTA counter	DNA FID counter	NR3A LBD binder	EBNA-1 inh	HCV NS3 hel inh	FGF22 binding
CC1(C)NC(=O)N(CC(=O)OCC(=O)c2ccc(F)cc2)C1=O	1	.	1	102*	.	0
COc1ccc(NC(=O)N[C@@H]2CC[C@H](CCn3cc(-c4ccc(F)cc4)nn3)O[C@H]2CO)cc1	.	.	.	.	.	0
COC(=O)N/N=C/c1c[nH]c2ccccc12	-1	2	-14	-1	7	0
COCC(=O)Nc1ccc2c(c1)C(=O)N(C)[C@H]1CC[C@@H](CC(=O)NCc3ccccc3)O[C@@H]1CO2	.	.	.	.	.	0
COc1ccc2c3c(n(C)c2c1)[C@H](CO)N(C(=O)CN(C)C)CC31CN(Cc2nccs2)C1	.	.	.	.	.	0
Cc1cccc(N2CCN(C(=O)c3ccc4c(c3)NC(=O)C(CSCc3ccc(F)cc3)N4)CC2C)c1 (configuration not stated)	17	-32	.	-4	20	.
CC(=O)N1CCc2c(sc(NC(=O)C3COc4ccccc4O3)c2C(N)=O)C1 (configuration not stated)	-4	-17	1	-3	-1	0
C[C@H]1CN([C@@H](C)CO)S(=O)(=O)c2ccc(/C=C/c3ccccc3)cc2O[C@@H]1CN(C)C(=O)c1ccc2c(c1)OCO2	.	.	.	.	.	1.9*
Nc1nc(-c2ccc3ccccc3c2)cs1	-8	13	2	5	11	0
C[C@H](CO)N1C[C@H](C)[C@H](CN(C)C(=O)CCCN(C)C)OCCCC[C@H](C)Oc2ccc(NC(=O)Nc3ccc(C(F)(F)F)cc3)cc2C1=O	.	.	.	.	.	0
Cc1nc2ccccn2c1C(=O)/C=C/c1ccc(F)cc1	21	-4	13*	0	2	.
COCCNC(=O)COc1ncnc2scc(-c3ccc(F)cc3)c12	-4	1	-1	-9	12	43*
CCOC(=O)c1c(N)sc2c(NC(C)=O)cccc12	9	2	31*	10	1	.
Cc1cc(N/N=C/c2ccc(O)cc2O)nc(-c2ccccc2O)n1	13	13	35*	22	-13	.
C[C@H]1CN([C@@H](C)CO)C(=O)CCCn2nncc2CO[C@H]1CN(C)S(=O)(=O)c1ccc(F)cc1	.	.	.	.	.	0
Cc1cccc(C)c1NC(=O)C1(N2C(=O)CC2c2ccccc2)CCCCC1 (configuration not stated)	-19	-20	-1	5	12	44*
O=C(C[C@H]1C[C@@H]2c3cc(NC(=O)CC4CC4)ccc3O[C@@H]2[C@@H](CO)O1)NCc1ccc2c(c1)OCO2	.	.	.	.	.	0
CCCNC(=O)C[C@@H]1C[C@@H]2c3cc(NS(=O)(=O)c4ccccc4)ccc3O[C@@H]2[C@@H](CO)O1	.	.	.	.	.	0
O=C1ON=C(c2ccccc2)/C1=C/c1ccc(-c2ccccc2[N+](=O)[O-])o1	24	-5	23*	9	18	.
COc1ccc(S(=O)(=O)N(C)C[C@H]2Oc3ccc(NS(C)(=O)=O)cc3C(=O)N([C@@H](C)CO)C[C@@H]2C)cc1	.	.	.	.	.	0
O=C(Nc1ccc(-c2nc3c(ccc4ccccc43)o2)cc1)c1ccco1	0	-2	35*	3	-13	0
O=C(c1cc(-c2ccccc2)nc2ccccc12)N1N=C(C(F)F)CC1(O)C(F)F (configuration not stated)	-4	-9	4	7	-8	0
Cc1cccc(NC(=O)CSc2nc3nc4c(cc3c(=O)n2-c2ccccc2)CCCC4)c1	-10	-19	19*	-6	-5	.
CSc1cccc(NC(=S)NN(C)C)c1	-5	-1	1	0	-2	0
COc1ccc(/C=N/NC(=O)CCCOc2ccc(Cl)cc2Cl)cc1[N+](=O)[O-]	-7	2	12*	-2	3	.
SMILES	ZTA counter	DNA FID counter	NR3A LBD binder	EBNA-1 inh	HCV NS3 hel inh	FGF22 binding
Cc1cc(C)cc(NC(=O)/C(C#N)=C/c2cn(CC(=O)NCc3ccco3)c3ccccc23)c1	19	-3	3	40*	2	.
Clc1ccc(Nc2nc(-c3cccnc3)cs2)cc1	-2	-5	13*	-12	-1	.
C[C@@H]1CN([C@H](C)CO)C(=O)c2cc(NS(=O)(=O)c3ccc(Cl)cc3)ccc2O[C@@H]1CN(C)S(=O)(=O)c1ccc(F)cc1	.	.	.	.	.	-1
Cc1nn(-c2ccccc2)c2c1C(c1ccc(O)c(O)c1)N1C(=N2)C(Nc2ccccc2)=Nc2ccccc21 (configuration not stated)	9	-8	1	11	33	.
CC(=O)Nc1ccc(N2C(=O)c3ccc(C(=O)Nc4nnc(SCc5ccc(F)cc5)s4)cc3C2=O)cc1	2	-1	10*	-1	2	.
O=[N+]([O-])c1ccc(C=NNC(=S)Nc2ccc(F)cc2)cc1	.	.	1	.	.	44*
